UHRF1 MBD2 ctr: UHRF1 methylated DNA binding inhibitors, primary screen, counter-screen for MBD2 inhibitor project, biochemical, TR-FRET, human UHRF1, single concentration; inhibition, % at 4.4 µM; AID 687016, 2013; E3 ubiquitin-protein ligase UHRF1 (Homo sapiens), Q96T88; 0.75% of 370,000 active; UHRF1 binding to methylated oligo; in the data active = inhibition above about 21%;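 note: UHRF1 SRA domain binding a hemimethylated CpG hairpin DNA probe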
MBD2 DNA inh: inhibitors of MBD2 binding to methylated DNA, primary screen, biochemical, TR-FRET, DNA-binding domain, human; Methyl-CpG-binding domain protein 2 (Homo sapiens), Q9UBB5; inhibition, % at 4.4 µM; MBD2 binding to methylated oligonucleotide; 0.31% of 370,000 active; AID 686964, 2013; in the data active = inhibition above about 13%
ABHD5-PLIN5 inh: ABHD5-PLIN5 interaction inhibitors, primary screen, cell lysate, split luciferase complementation, luminescence. Perilipin-5 (Homo sapiens) + 1-acylglycerol-3-phosphate O-acyltransferase ABHD5 (Homo …. Split G. princeps luciferase complementation, 4 h. inhibition, % at 4 µM. 0.78% of 360,000 active;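 active = inhibition above the mean inhibition across every tested compound plus 3 SD, cut at about 22% in these data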
Target sequence (Q00G26 whole entry, looked up): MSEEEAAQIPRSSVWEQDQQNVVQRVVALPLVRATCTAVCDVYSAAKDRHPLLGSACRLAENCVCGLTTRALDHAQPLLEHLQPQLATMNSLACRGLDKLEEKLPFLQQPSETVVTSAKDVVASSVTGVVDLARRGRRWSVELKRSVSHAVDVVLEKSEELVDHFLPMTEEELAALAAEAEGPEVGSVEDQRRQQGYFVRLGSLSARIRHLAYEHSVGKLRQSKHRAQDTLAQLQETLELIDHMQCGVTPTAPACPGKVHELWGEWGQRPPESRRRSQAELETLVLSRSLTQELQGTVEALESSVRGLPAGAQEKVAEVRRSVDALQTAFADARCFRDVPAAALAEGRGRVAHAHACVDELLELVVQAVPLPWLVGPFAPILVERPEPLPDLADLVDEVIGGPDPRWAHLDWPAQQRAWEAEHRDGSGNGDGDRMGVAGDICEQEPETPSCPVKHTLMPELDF
Target sequence (Q8WTS1 whole entry, looked up): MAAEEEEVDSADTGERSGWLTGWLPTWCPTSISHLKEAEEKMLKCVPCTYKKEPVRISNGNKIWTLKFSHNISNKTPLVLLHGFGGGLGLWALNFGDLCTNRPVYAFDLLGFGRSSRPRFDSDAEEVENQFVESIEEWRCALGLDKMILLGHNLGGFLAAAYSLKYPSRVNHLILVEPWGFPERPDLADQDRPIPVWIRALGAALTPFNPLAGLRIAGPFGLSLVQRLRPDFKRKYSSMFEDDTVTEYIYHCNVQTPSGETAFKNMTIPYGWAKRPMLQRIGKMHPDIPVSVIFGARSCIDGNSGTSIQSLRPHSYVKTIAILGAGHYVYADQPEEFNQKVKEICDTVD
Rin1-Abl PPI inh: inhibitors of Rin1-Abl protein binding, primary screen, biochemical, TR-FRET; Tyrosine-protein kinase ABL1 (Homo sapiens) + Ras and Rab interactor 1 (Homo sapiens), …; inhibition, % at 7.35 µM; 0.4% of 360,000 active; in the data active = inhibition above about 5%, passing the limit was not always enough
Arr AP2 block: inhibitors of beta-arrestin/AP2 binding, primary screen, biochemical, GPCR trafficking, flow cytometry; beta-arrestin 1 C-terminal peptide binding to AP2 beta2-adaptin appendage (human); FITC-arrestin peptide / GST-AP2 beads; AP2 beta2 appendage carries R879A mutation; inhibition, % at 10 µM; 0.31% of 340,000 active; AID 504490, 2011;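 active = inhibition above a set limit, near 3 SD of compounds lacking own fluorescence, cut at about 54% in these data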
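Test system: GST-tagged AP2 beta2-adaptin appendage (R879A) on 4 µm glutathione beads; also added: fluorescein-tagged arrestin peptide at 50 nM final; timing: 12 min plus 1 h, RT; signal: flow cytometry, FL1 (488/535 nm); read-out: percent drop in bead-associated FITC signal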
Beta2AR agonist: beta2AR agonists driving receptor internalization, primary screen, cell-based, FAP fluorogen, flow cytometry; Beta-2 adrenergic receptor (Homo sapiens), P07550; Am2.2-beta2AR cells; response, % (test concentration not listed); 0.43% of 340,000 active;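 active = response above a set limit, near 3 SD of response in nonfluorescent compounds, cut at about 42% in these data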
Numbers stand for hits; – = inactive; · = no result shown; ! = a repeat was not active. Most compounds without a hit are left out; they make up all but 2.5% or so of the library.

SMILES	UHRF1 MBD2 ctr	MBD2 DNA inh	ABHD5-PLIN5 inh	Rin1-Abl PPI inh	Arr AP2 block	Beta2AR agonist
Cc1ccc(NC(=O)COC(=O)c2ccc3ncsc3c2)c(C)c1	22	–	–	–	·	·
O=C(/C=C/c1ccc2c(c1)OCO2)c1ccccn1	–	–	–	–	–	–
CCCCN(C(=O)c1ccc(Cl)c([N+](=O)[O-])c1)c1c(N)n(CCC)c(=O)[nH]c1=O	28.9	–	–	–	–	–
O=C(NCC(c1ccccc1)c1ccccc1)[C@H](Cc1ccccc1)NC1(C(=O)NC2CCCCC2)CCOCC1	–	–	·	·	·	·
CCC(NC(=O)c1ccc2c(c1)c(C)c(C)n2Cc1ccc(Cl)cc1)c1ccccc1 (centres undefined)	–	–	·	·	·	·
CC(=NCCc1ccccc1)C1=C(O)CCC1=O	45	–	–	–	–	–
COc1ccc(C(Nc2ccccn2)c2oc(CO)cc(=O)c2O)cc1 (centres undefined)	–	–	–	7.4	–	–
O=C(NNC(=O)C1CCN(Cc2ccc(F)cc2Cl)CC1)Nc1ccc([N+](=O)[O-])cc1	29.0	–	–	–	–	–
Cc1cccc2sc(N(CCCN(C)C)C(=O)c3ccc(C(=O)c4ccccc4)cc3)nc12	34.0!	–	–	–	–	–
Cc1cccc(NS(=O)(=O)c2ccc(NC(=O)CN(c3cc([N+](=O)[O-])ccc3C)S(C)(=O)=O)cc2)c1	–	–	32.0	–	–	–
O=C(NNC(=O)c1cc(Br)ccc1Cl)c1csc(N2CCOCC2)n1	–	–	–	–	–	–
O=C(O)c1ccc2nc(-c3ccccc3)c(-c3ccccc3)nc2c1	–	–	–	–	–	–
C#CCOCCOCCOCCNc1nc(N2CCN(C(=O)CCCCCCCCCCNC(=O)[C@@H](CCC(=O)O)n3cc(CCCCCN)nn3)CC2)nc(N2CCN(C(=O)CCCCCCCCCCNC(=O)[C@H]([C@@H](C)CC)n3cc(CCCCCN)nn3)CC2)n1	·	·	51	–	–	52
O=Cc1ccc(-c2ccccc2C(=O)O)o1	–	–	–	–	–	–
COc1ccc(Cn2cc(CN3CC=CS3(=O)=O)nn2)cc1	–	–	·	·	·	·
C#CCOCCOCCOCCNc1nc(N2CCN(C(=O)CCCCCCCCCCNC(=O)Cn3cc(CCCCCN)nn3)CC2)nc(N2CCN(C(=O)CCCCCCCCCCNC(=O)Cn3cc(CCCCCN)nn3)CC2)n1	·	·	–	13	–	45
CC(C)N1CCC(C)(C(=O)Nc2cccc(Oc3ccccc3)c2)C1 (centres undefined)	31	–	–	–	·	·
CSCCCNC(=O)CN1C(=O)C2CCCCN2C(=O)c2ccccc21 (centres undefined)	–	–	·	·	·	·
CC(=O)N1CCc2cc(S(=O)(=O)NCCC(=O)Nc3cccc(C)c3)ccc21	21.9	–	–	–	–	–
CCOC(=O)CSc1[nH]c2cc(OC)ccc2c1[N+](=O)[O-]	–	–	–	–	–	–
Cn1ccc2ccc(-c3ccc4c(c3)[C@]3(CCC[C@@H](OCc5ccccc5)[C@@H]3NC(=O)CCc3ccccc3)C(=O)N4Cc3ccccc3)cc21	–	–	·	·	·	·
O=C(O)Cn1nnnc1SCC(=O)Nc1ccccc1F	26	–	–	–	–	–
Cc1ccc(-c2cc(C(=O)N3CCOCC3)c3ccccc3n2)cc1	27	–	–	–	–	–
CCOC(=O)Cn1cc(CN2CCS(=O)(=O)N(Cc3ccc(F)cc3)C(C(=O)OC)C2)nn1 (centres undefined)	–	–	·	·	·	·
Cc1cc(C(=O)NP(=O)(N2CCOCC2)N2CCOCC2)c(C)n1-c1ccc(Br)cc1	21.2	–	–	–	–	–
SMILES	UHRF1 MBD2 ctr	MBD2 DNA inh	ABHD5-PLIN5 inh	Rin1-Abl PPI inh	Arr AP2 block	Beta2AR agonist
O=C(c1cccc(C(F)(F)F)c1)c1c[nH]c(C(=O)NCC2CCCO2)c1 (centres undefined)	24	–	–	–	–	–
C#CCOCCOCCOCCNc1nc(N2CCN(C(=O)CCCCCCCCCCNC(=O)Cn3cc(CCCCCN)nn3)CC2)nc(N2CCN(C(=O)CCCCCCCCCCNC(=O)[C@@H](CCC(=O)O)n3cc(CCCCCN)nn3)CC2)n1	·	·	–	–	–	–
C[C@H]1[C@@H](C(=O)N2CCCC2)CC(=O)/C(=N/OCc2ccccc2)C[C@@H]1c1ccccc1	–	–	·	·	·	·
Cc1cc(C)cc(OC2CCCCC2NS(=O)(=O)c2ccccc2)c1 (centres undefined)	–	–	–	–	–	–
O=C(NC1CCCC1)c1ccc2nc(-c3ccco3)c(-c3ccco3)nc2c1	·	·	–	–	–	–
O=C(c1cc2ncc(CCCl)cn2n1)N1CCCCCC1	–	–	–	–	–	–
C=CCn1c(NC(=O)c2ccccc2)nc2ccccc21	71.6	–	–	–	–	–
NC(=O)C1CC(=O)N(c2ccc(OCc3c(Cl)cccc3Cl)cc2)C1 (centres undefined)	23	–	–	–	–	–
CC(C)C(=O)N1CC[C@H]2[C@H](CCCN2Cc2ccc(F)cc2)C1	–	–	·	·	·	·
CC(C)[C@H](NC(=O)N1CCOCC1)C(=O)N1CCC[C@H]1C(=O)NCc1ccccc1	–	–	·	·	·	·
CC(=O)c1cc(-c2ccc(-c3ccccc3)c(F)c2)c(=O)n2c1CCC2	–	–	·	·	·	·
CN(C)CC(=O)N[C@H]1C[C@@H]2O[C@H](CO)CC[C@@H]2O[C@@H]1CCc1ccc(-c2ccc(F)cc2)cc1	–	–	·	·	·	·
CN(C)CCOC(C)(c1ccccc1)c1ccccn1 (centres undefined)	66	–	–	–	–	–
O=S(=O)(c1cnc(Cl)c(Br)c1)N1CCc2ccccc21	–	–	–	–	–	55.6
Cc1cc(C)cc(C(=O)Nc2ccc(N3CCCC3)cc2)c1	47.2	–	–	–	–	–
CCOc1cc(C(=O)NC)cc(Br)c1OCc1ccccc1	48	–	–	–	–	–
O=C(NCCCn1ccnc1)/C(=C/c1ccccc1)NC(=O)c1ccccc1	25	–	–	–	–	–
c1ccc(C(CN2CCOCC2)c2ccccc2)cc1	–	–	–	–	–	–
Cc1ccc(N2C(=O)CC(Sc3ncn[nH]3)C2=O)cc1C (centres undefined)	22	–	–	–	–	–
COc1ccc(CN2C(=O)CCCC2(C)c2nnnn2-c2c(C)cccc2C)cc1OC (centres undefined)	–	–	·	·	·	·
CCCCOc1ccc(C(=O)NC2CCCCN(CC)C2=O)cc1 (centres undefined)	–	–	·	·	·	·
CCOC(=O)c1c(C)n(C)c2ccc(OCC(O)CN3CCN(C)CC3)cc12 (centres undefined)	–	–	–	–	–	–
C#CCOCCOCCOCCNc1nc(N2CCN(C(=O)[C@H](CCCCN)n3cc([C@@H](N)C(C)CC)nn3)CC2)nc(N2CCN(C(=O)[C@H](Cc3cc4ccccc4[nH]3)n3cc([C@@H](N)CC(C)C)nn3)CC2)n1 (some centres undefined)	·	·	24	–	–	–
